Experimental data taken from ChEMBL document CHEMBL1123658, “1-(2-pyridinyl)piperazine derivatives with antianaphylactic, antibronchospastic, and mast cell stabilizing activities” (J Med Chem, 1987).

Columns and labels:
[1] = In vivo toxic effect was determined in mouse after intraperitoneal administration with 10% aqueous acacia gum; value ranges from 0.27-0.43; type: toxicity, organism-based; conditions: ip
Summary of the method: (§1)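 Female albino mice (20-30 g), 10 animals per dose, dosed intraperitoneally with compound in solution or suspension; compounds tested as salts unless noted. Mortality was recorded over 7 days.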

Rattus norvegicus [2] = assay: Rat PCA Test(50% inhibition of spot areas)in the female albino rats after ip administration in 10% aqueous acacia gum; Value ranges from (6-147).; conditions: read-out: ID50 (the source's name)
Rattus norvegicus [3] = assay: Inhibition of mast cell degranulation was assessed in female albino rats at a dose of 32 umol/kg iv; type: functional
Rattus norvegicus [4] = assay: Rat PCA Test(50% inhibition of spot areas)in the female albino rats after oral administration in 10% aqueous acacia gum; value ranges from 119-331; type: functional; conditions: read-out: ID50 (the source's name)
Summary of the method: (§2)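 Female rats (200-250 g) were passively sensitized by ventral intradermal anti-egg-albumin antiserum. This was raised in rats by intramuscular 1% egg albumin plus ip H. pertussis vaccine, with serum taken at 12 days. After 24 h, groups of 10 were dosed orally with compound or vehicle (10 mL/kg). At 60 min, iv challenge used 0.3% egg albumin with 1% Evans blue. Blued areas were measured after 30 min.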

Rattus norvegicus [5] = assay: Rat PCA Test(50% inhibition of spot areas)in the female albino rats after (ip) administration in 10% aqueous acacia gum; value ranges from 40-122; type: functional; conditions: read-out: ID50 (the source's name)
Summary of the method: (§3)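 Female albino rats (200–250 g) received intradermal ventral injections of rat anti-egg-albumin antiserum; donors were raised with egg albumin im plus H. pertussis ip, and serum was taken at 12 days. 24 h later, compound was given ip in 10% acacia gum (10 mL/kg), 10 rats/group. Challenge 30 min later was iv 0.3% egg albumin plus 1% Evans blue. Blued areas were measured 30 min after challenge.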

[6] = In vivo toxic effect was determined in mouse after intraperitoneal administration with 10% aqueous acacia gum; value ranges from 0.96-1.77; type: toxicity, organism-based; conditions: ip; summary of the method: as §1
[7] = In vivo toxic effect was determined in mouse after oral administration with 10% aqueous acacia gum; value ranges from 1.72-3.90; type: toxicity, organism-based
Summary of the method: (§4)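 Female albino mice, 20-30 g. Compound given orally as solution or suspension in 10% aqueous acacia gum, 10 animals per dose. Deaths recorded over 7 days.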

Rattus norvegicus [8] = assay: Inhibition of mast cell degranulation was assessed in female albino rats at a dose of 65 umol/kg iv; type: functional
Cavia porcellus [9] = assay: Antibronchospatic activity determined by histamine stimulated bronchospasm inhibition in guinea pigs after(i.v.) administration; type: functional, Bronchiole
Summary of the method: (§5)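 Guinea pigs, Konzett–Rössler preparation. Bronchospasm was induced with histamine. Compound was given iv (1 mL/kg) 1 min before the agonist, dissolved in saline or saline with slight excess HCl or CH3SO3H (pH 3.5–4). Three doses were tested in duplicate, chosen to give 20–90% inhibition. ID75 was read graphically from log dose–response curves.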

Rattus norvegicus [10] = assay: Rat PCA Test(50% inhibition of spot areas)in the female albino rats after oral administration in 10% aqueous acacia gum; value ranges from 184-369; type: functional; conditions: read-out: ID50 (the source's name); summary of the method: as §2
Rattus norvegicus [11] = assay: Rat PCA Test(50% inhibition of spot areas)in the female albino rats after (ip) administration in 10% aqueous acacia gum; value ranges from 99-415; type: functional; conditions: read-out: ID50 (the source's name)
Summary of the method: (§6)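 Antiserum came from female rats given 1% egg albumin in 0.9% NaCl intramuscularly plus Haemophilus pertussis vaccine (2 × 10^10 organisms) intraperitoneally, and was collected 12 days later. Recipient rats (200-250 g) got it intradermally at a ventral site. After 24 h, groups of 10 received vehicle or compound ip. At 30 min they were challenged iv with 0.3% egg albumin plus 1% Evans blue. Blued skin areas were measured 30 min later.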

[12] = In vivo toxic effect was determined in mouse after intraperitoneal administration with 10% aqueous acacia gum; value ranges from 1.82-3.42; type: toxicity, organism-based; conditions: ip; summary of the method: as §1
Rattus norvegicus [13] = assay: Rat PCA Test(50% inhibition of spot areas)in the female albino rats after (ip) administration in 10% aqueous acacia gum; type: functional; conditions: read-out: ID50 (the source's name); summary of the method: as §3
Rattus norvegicus [14] = assay: Rat PCA Test(50% inhibition of spot areas)in the female albino rats after oral administration in 10% aqueous acacia gum; type: functional; conditions: read-out: ID50 (the source's name); summary of the method: as §2
[15] = In vivo toxic effect was determined in mouse after intraperitoneal administration with 10% aqueous acacia gum; value ranges from 0.94-1.40; type: toxicity, organism-based; conditions: ip; summary of the method: as §1
[16] = In vivo toxic effect was determined in mouse after oral administration with 10% aqueous acacia gum value ranges from 1.63-2.93; type: toxicity, organism-based
Cavia porcellus [17] = assay: Antibronchospatic activity was determined by inhibition of histamine stimulated bronchospasm in guinea pigs after (iv) administration; type: functional, Bronchiole; summary of the method: as §5
Rattus norvegicus [18] = assay: Rat PCA Test(50% inhibition of spot areas)in the female albino rats after ip administration in 10% aqueous acacia gum; type: functional; conditions: read-out: ID50 (the source's name); summary of the method: as §6
[19] = In vivo toxic effect was determined in mouse after intraperitoneal administration with 10% aqueous acacia gum; value ranges from (0.47-0.85); type: toxicity, organism-based; conditions: ip; summary of the method: as §1
Rattus norvegicus [20] = assay: Rat PCA Test(50% inhibition of spot areas)in the female albino rats after oral administration in 10% aqueous acacia gum; value ranges from 161-222; type: functional; conditions: read-out: ID50 (the source's name); summary of the method: as §2
Rattus norvegicus [21] = assay: Rat PCA Test(50% inhibition of spot areas)in the female albino rats after (ip) administration in 10% aqueous acacia gum; value ranges from 128-203; type: functional; conditions: read-out: ID50 (the source's name); summary of the method: as §3
Mus musculus = assay: In vivo toxic effect was determined in mouse after intraperitoneal administration with 10% aqueous acacia gum; NA means poorly absorbed; type: toxicity, organism-based; conditions: ip; summary of the method: as §1
[22] = In vivo toxic effect was determined in mouse after oral administration with 10% aqueous acacia gum; value ranges from 4.50-5.90; type: toxicity, organism-based; summary of the method: as §4
Rattus norvegicus [23] = assay: Inhibition of mast cell degranulation was assessed in female albino rats at a dose of 50 umol/kg iv; type: functional
[24] = In vivo toxic effect was determined in mouse after intraperitoneal administration with 10% aqueous acacia gum; value ranges from 1.35-1.82; type: toxicity, organism-based; conditions: ip; summary of the method: as §1
Rattus norvegicus [25] = assay: Inhibition of mast cell degranulation was assessed in female albino rats at a dose of 45 umol/kg iv; type: functional
Rattus norvegicus [26] = assay: Rat PCA Test(50% inhibition of spot areas)in the female albino rats after oral administration in 10% aqueous acacia gum; value ranges from 110-212; type: functional; conditions: read-out: ID50 (the source's name); summary of the method: as §2
Rattus norvegicus [27] = assay: Rat PCA Test(50% inhibition of spot areas)in the female albino rats after (ip) administration in 10% aqueous acacia gum; value ranges from 57-142; type: functional; conditions: read-out: ID50 (the source's name); summary of the method: as §3
[28] = In vivo toxicity in mouse after oral administration with 10% aqueous acacia gum; type: organism-based; summary of the method: as §4
Rattus norvegicus [29] = assay: Rat PCA Test(50% inhibition of spot areas)in the female albino rats after ip administration in 10% aqueous acacia gum; Value ranges from(26-134); type: functional; conditions: read-out: ID50 (the source's name); summary of the method: as §6
[30] = In vivo toxic effect was determined in mouse after intraperitoneal administration with 10% aqueous acacia gum; value ranges from 0.39-0.70; type: toxicity, organism-based; conditions: ip; summary of the method: as §1
[31] = In vivo toxic effect was determined in mouse after intraperitoneal administration with 10% aqueous acacia gum; value ranges from 0.56-0.94; type: toxicity, organism-based; conditions: ip; summary of the method: as §1
Rattus norvegicus [32] = assay: Rat PCA Test(50% inhibition of spot areas)in the female albino rats after oral administration in 10% aqueous acacia gum; value ranges from 80-141; type: functional; conditions: read-out: ID50 (the source's name); summary of the method: as §2
Rattus norvegicus [33] = assay: Rat PCA Test(50% inhibition of spot areas)in the female albino rats after (ip) administration in 10% aqueous acacia gum; value ranges from 45-69; type: functional; conditions: read-out: ID50 (the source's name); summary of the method: as §3
[34] = In vivo toxic effect was determined in mouse after intraperitoneal administration with 10% aqueous acacia gum; value ranges from 0.48-0.77; type: toxicity, organism-based; conditions: ip; summary of the method: as §1
[35] = In vivo toxic effect was determined in mouse after oral administration with 10% aqueous acacia gum; value ranges from 1.23-1.71; type: toxicity, organism-based; summary of the method: as §4

Cc1c(C)c([N+](=O)[O-])c(C)c(C)c1C(=O)NCCN1CCN(c2ccccn2)CC1.Cl.Cl
LD50 [1]: 320 µmol/kg | ED50 (Rattus norvegicus [2]): 30 µmol/kg

Cl.Cl.O=C(CCN1CCN(c2ccccn2)CC1)Nc1ccccc1Cl
inhibition in vivo at 32 µmol/kg (Rattus norvegicus [3]): 0% | ED50 (Rattus norvegicus [4]): 199 µmol/kg | ED50 (Rattus norvegicus [5]): 70 µmol/kg | LD50 [6]: 1290 µmol/kg | LD50 [7]: 2640 µmol/kg

Cl.Cl.NC(=O)CCN1CCN(c2ccccn2)CC1
inhibition in vivo at 65 µmol/kg (Rattus norvegicus [8]): 23% | ID75 (Cavia porcellus [9]): 2.47 µM/kg | ED50 (Rattus norvegicus [10]): 260 µmol/kg | ED50 (Rattus norvegicus [11]): 203 µmol/kg | LD50 [12]: 2440 µmol/kg

CC(C)Sc1ccc(NC(=O)CCN2CCN(c3ccccn3)CC2)cc1
ID75 (Cavia porcellus [9]): 0.8 µM/kg | ED50 (Rattus norvegicus [13]): > 120 µmol/kg | ED50 (Rattus norvegicus [14]): > 221 µmol/kg | LD50 [15]: 1140 µmol/kg | LD50 [16]: 2180 µmol/kg

CCCCOc1cc(C(=O)NCCN2CCN(c3ccccn3)CC2)c2ccccc2n1.Cl.Cl
ID75 (Cavia porcellus [17]): 8.15 µM/kg | ED50 (Rattus norvegicus [18]): > 175 µmol/kg | LD50 [19]: 540 µmol/kg

Cl.Cl.O=C(CCN1CCN(c2ccccn2)CC1)Nc1ccc(O)cc1
ID75 (Cavia porcellus [9]): 0.49 µM/kg | ED50 (Rattus norvegicus [20]): 189 µmol/kg | ED50 (Rattus norvegicus [21]): 161 µmol/kg | LD50 (Mus musculus): Not Active | LD50 [22]: 5200 µmol/kg | inhibition in vivo at 50 µmol/kg (Rattus norvegicus [23]): 64%

COC(=O)CC(C)N1CCN(c2ccccn2)CC1.O=C(O)/C=C\C(=O)O.O=C(O)/C=C\C(=O)O (stereo not given)
ID75 (Cavia porcellus [9]): 2.37 µM/kg | ED50 (Rattus norvegicus [13]): > 404 µmol/kg | LD50 [24]: 1350 µmol/kg

CC(=O)Nc1ccc(NC(=O)CCN2CCN(c3ccccn3)CC2)cc1.Cl.Cl
inhibition in vivo at 45 µmol/kg (Rattus norvegicus [25]): 29% | ID75 (Cavia porcellus [9]): 0.97 µM/kg | ED50 (Rattus norvegicus [26]): 153 µmol/kg | ED50 (Rattus norvegicus [27]): 90 µmol/kg | LD50 [28]: > 6810 µmol/kg

Cc1cc([N+](=O)[O-])cc(C)c1C(=O)NCCN1CCN(c2ccccn2)CC1.Cl.Cl
ID75 (Cavia porcellus [9]): 4.6 µM/kg | ED50 (Rattus norvegicus [29]): 78 µmol/kg | LD50 [30]: 530 µmol/kg

Cc1cc(C)c(C)c(NC(=O)CN2CCN(c3ccccn3)CC2)c1C
ID75 (Cavia porcellus [9]): >23.5 µM/kg | ED50 (Rattus norvegicus [13]): > 212 µmol/kg | LD50 [31]: 650 µmol/kg

COc1cccc(N2CCN(CCC(=O)Nc3ccc(N)cc3)CC2)n1.Cl.Cl
ID75 (Cavia porcellus [9]): 0.4 µM/kg | ED50 (Rattus norvegicus [32]): 106 µmol/kg | ED50 (Rattus norvegicus [33]): 56 µmol/kg | LD50 [34]: 530 µmol/kg | LD50 [35]: 1600 µmol/kg
